MEKK3 PB1 HTS: raises or lowers MEK5 binding to the human MEKK3 PB1 domain. Q99759. bead-based flow cytometry, Alexa488-MEK5 binding to MEKK3; actives lie on both sides; 0 = blocked by unlabeled MEK5, 100 = vehicle. binding response (% of control), % at 10 µM. 290,000 compounds, 1.4% hits;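 active = binding response more than 3 SD above or below the average of its plate-row segment, actives on both sides; inconclusive = wells at one plate position flagged as instrument error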;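 note: Alexa488 bead fluorescence after subtracting the streptavidin-only scavenger bead signal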
Rce1 inhib: inhibitors of yeast Ras-converting enzyme. yeast membranes, quenched prenylated peptide cleavage fluorescence. calls only. 290,000 compounds, 0.27% hits. AID 2563;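 active = fall in fluorescence gain of 50% or more versus controls, with final raw signal at or below 3038400; inconclusive = same 50% fall but final raw signal above 3038400; inactive = fall in fluorescence gain under 50%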;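 note: plate controls were neutral control wells for no effect and wells lacking membranes for full effect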
Target sequence (Q03530 whole entry, looked up): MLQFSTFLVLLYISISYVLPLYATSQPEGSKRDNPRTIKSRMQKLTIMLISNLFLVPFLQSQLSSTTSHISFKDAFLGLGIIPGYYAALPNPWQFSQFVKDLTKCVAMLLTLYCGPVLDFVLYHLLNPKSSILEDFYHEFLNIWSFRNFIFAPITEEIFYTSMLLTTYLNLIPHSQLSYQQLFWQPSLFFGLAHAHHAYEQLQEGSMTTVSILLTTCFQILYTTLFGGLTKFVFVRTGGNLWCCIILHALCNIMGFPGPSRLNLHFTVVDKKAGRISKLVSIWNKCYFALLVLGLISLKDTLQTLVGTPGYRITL
MEKK2mut PB1 HTS: signal of MEK5 binding to mutant human MEKK2 PB1 domain. bead flow cytometry, Alexa488-MEK5 binding to MEKK2 mutant. percent response, % at 10 µM. 290,000 compounds, 0.35% hits; in the data active = percent response above about 24%, passing the limit was not always enough
UCH37 DUB inh: blocks the human deubiquitinase UCH37; 330,000 compounds, 0.33% hits; purified proteasome/UCH37, Ub-AMC cleavage fluorescence; inhibition, % (concentration not given with the values); AID 588478; Q9Y5K5;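 active = mean inhibition over replicate wells above about 20%, limit read from the data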;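 note: 0% = compound-free wells with enzyme and 100% = wells lacking proteasome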
Target sequence (Q9Y5K5 whole entry, looked up): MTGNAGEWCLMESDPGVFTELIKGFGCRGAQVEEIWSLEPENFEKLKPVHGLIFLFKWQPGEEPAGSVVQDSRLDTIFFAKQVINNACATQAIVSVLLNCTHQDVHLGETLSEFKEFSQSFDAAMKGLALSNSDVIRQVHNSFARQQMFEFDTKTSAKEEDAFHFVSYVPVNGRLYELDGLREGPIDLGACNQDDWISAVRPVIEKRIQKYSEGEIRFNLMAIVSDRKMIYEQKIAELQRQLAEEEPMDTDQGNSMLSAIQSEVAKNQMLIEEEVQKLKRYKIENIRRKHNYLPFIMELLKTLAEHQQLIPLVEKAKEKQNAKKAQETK
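Material: human UCH37 enzyme supplied as purified proteasome complex. Measure: % inhibition of Ub-AMC cleavage fluorescence. Medium: pH 7.4 Tris-HCl (50 mM) with ovalbumin, ATP-MgCl2, DTT. Times: 30 min preincubation with enzyme, 25 min cleavage at room temperature. Detection: AMC fluorescence intensity at 355/460 nm.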
MEKK2wt PB1 HTS: raises or lowers MEK5 binding to wildtype human MEKK2 PB1 domain; binding response (% of control), % at 10 µM; AID 1531; bead flow cytometry, Alexa488-MEK5 binding to MEKK2 WT; actives lie on both sides; 290,000 compounds, 1.1% hits; in the data active = binding response below about 67% or above about 130%; inconclusive = no clear call, values can overlap the other calls; inactive = in between
T cell HTS: T cell immune modulation candidate. 2C CD8+ T cell-vesicle binding, flow cytometry; stronger effect = lower value. response (vesicle binding), % at 7 µM. 330,000 compounds, 0.068% hits;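 active = response, share of CD8 T cells binding vesicles, and their 90th percentile fluorescence all below set limits, cut at about 80% in these data, passing the limit was not always enough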;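 note: values below 100% mean blocked vesicle binding to the CD8+ T cells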
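System: murine 2C transgenic CD8+ T lymphocytes; also added: QL9-loaded Drosophila micro-vesicles; times: binding 1.5 h at 37 °C; measured by: flow cytometry, PE anti-B7-1 (FL2) versus Alexa647 anti-CD8 (FL8), PFA-fixed; control set: Peptide-free naked vesicles (low) and QL9 vesicles with 0.7% DMSO vehicle (high)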
MEKK2wt confirm: raises or lowers MEK5 binding to wildtype human MEKK2, retest | shares compounds with MEKK3 PB1 HTS | AID 1892 | bead flow cytometry, Alexa488-MEK5 binding to MEKK2 WT; actives lie on both sides | 5,900 compounds, 2.4% hits | binding response (% of control), % at 10 µM; in the data active = binding response below about 16% or above about 210%; inactive = in between
MEKK2mut-MEK5: signal of MEK5 binding to mutant human MEKK2, retest; percent response, % at 10 µM; AID 1893; 5,900 compounds, 2% hits; shares compounds with MEKK3 PB1 HTS; bead flow cytometry, Alexa488-MEK5 binding to MEKK2 mutant; in the data active = percent response mostly above about 71%, no sharp cut-off; inactive = mostly below about 38%;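 note: higher means compound restores mutant binding toward wildtype level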
MEKK3 confirm: MEKK3-MEK5 PB1 inhibition, single concentration confirmation; bead flow cytometry, Alexa488-MEK5 binding to MEKK3; stronger effect = lower value; binding response (% of control), % at 10 µM; 5,900 compounds, 1.8% hits; shares compounds with MEKK3 PB1 HTS;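 active = binding response below 72% of control, or above a set upper limit, though filed actives all read lower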;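 note: 100% = DMSO only wells and 0% = binding blocked by excess unlabeled MEK5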
* = called active by the depositor; i = inactive; ? = inconclusive; · = no result given; [ ] = another dose, or the depositor's remark. Shown are actives, neighbours in structure and some others; about 2.5% of the full set was active somewhere.

SMILES	MEKK3 PB1 HTS	Rce1 inhib	MEKK2mut PB1 HTS	UCH37 DUB inh	MEKK2wt PB1 HTS	T cell HTS	MEKK2wt confirm	MEKK2mut-MEK5	MEKK3 confirm
O=C(COc1ccc(Br)cc1CNCCc1ccccc1)NCc1ccccc1	100	i	6	3	145*	419	150	35	112
CC(/C=C/c1ccccc1F)=NNC(=O)c1ccc(Cl)cc1	·	·	·	5	·	·	·	·	·
C/C(=N\NC(=O)c1cccc([N+](=O)[O-])c1)c1ccncc1	49*[inhibitor]	i	-17	·	55	253	103	2	103
Cc1ccccc1NCC(=O)NN=Cc1c(C)c(C(=O)c2ccc(Cl)cc2)n2ccccc12	·	·	·	5	·	·	·	·	·
CCOc1ccc(S(=O)(=O)N(C)c2ccc(OCC(=O)N3c4ccc(C)cc4C4CN(C)CCC43)cc2)cc1 (stereo not given)	108	i	37	1	140*	200	127	15	101
CCN(CC)CCCNC(=O)c1cc2c(-c3ccc(Cl)cc3)nn(C)c2s1	122*	?	29*	-151	218*	474	154	26	104
CC1CC(C)CN(CCOCCSc2ccccc2)C1 (stereo not given)	95	i	12	-1	111	i	·	·	·
CC1CC2=C(C(=O)O1)C(c1ccccc1)Nc1ccccc1N2 (stereo not given)	79	i	-1	8	98	186	·	·	·
COc1cc(CCC(=O)OCC(=O)Nc2nc(C)c(Cl)cc2Cl)cc(OC)c1OC	102	i	-32	0	12*[inhibitor]	326	95	-10	97
COc1cc(Cl)cc(C=NNC(N)=O)c1O	·	·	·	-53	·	·	·	·	·
OC1(c2ccc(Cl)cc2)CCN(Cc2c[nH]c3ccccc23)CC1	113	i	12	3	151*	357	130	11	103
Cc1oc2c(CN3CCOCC3)c(O)ccc2c(=O)c1-c1ccc(Cl)cc1	38*[inhibitor]	i	-16	-314	44*[inhibitor]	317	107	7	101
CC(C)C[C@H](N)c1cn([C@@H](Cc2cc3ccccc3[nH]2)C(=O)N2CCNCC2)nn1	106	i	32	1	147*	166	136	53	106
CCCN(C(=O)Cc1nc(N)n[nH]1)C1(C(=O)Nc2c(C)cccc2C)CCCCC1	111	i	7	5	109	190	·	·	·
O=c1c(-c2ccc3c(c2)OCCO3)coc2cc(OC3OC(CO)C(O)C(O)C3O)ccc12 (stereo not given)	44*[inhibitor]	i	-11	1	46*[inhibitor]	188	97	-5	103
CCCCOP(=O)(OCCCC)C(Nc1ccccc1)c1ccc2c(c1)OCO2 (stereo not given)	144*	i	1	2	113	177	99	0	102
CC(CCc1ccccc1)NCc1cccc2ccccc12 (stereo not given)	113	i	8	2	135*	140	119	12	104
c1ccc(Nc2nc(NCc3ccco3)c3ccccc3n2)cc1	100	i	10	-94	174*	171	190	62	115
N#Cc1cccc2c1-c1ccccc1C2=NNC(N)=S	·	·	·	5	·	·	·	·	·
O=C(COc1ccc(C(=O)Nc2ccc(Cl)cc2)cc1)NCc1ccccc1	155*	i	1	7	109	170	98	3	102
CCOC(=O)NC(=O)C(C#N)=NNc1ccc(F)cc1	·	·	·	4	·	·	·	·	·
CC(=O)OC[C@H]1O[C@@H](ON=C(C)CCN2CCCCc3nc(C)c(C)cc32)[C@H](OC(C)=O)[C@@H](OC(C)=O)[C@@H]1OC(C)=O	·	·	·	-1	·	·	·	·	·
CCCOc1ccc(-c2nn(-c3ccccc3)cc2/C=C2\SC(N)=NC2=O)cc1C	129*	i	-2	-64	96	269	94	-1	104
Cn1c(=O)n(C)c2cc3[nH]cnc3cc21	96	i	3	1	96	i	·	·	·
Cc1ccc(C(C)C)c(OCCNCCc2ccccc2)c1	112	·	9	4	160*	610	98	-4	99
CCOC(=O)C(=O)N1CCN(c2ccccc2OC)CC1	71*[inhibitor]	i	-16	·	76	262	102	2	100
O=C(O)c1ccc(Cn2cc(/C=C\[N+](=O)[O-])c3ccccc32)o1	107	i	10	4	104	253	·	·	·
